These results are taken from ChEMBL document CHEMBL1140901, “Discovery of novel arylethynyltriazole ribonucleosides with selective and effective antiviral and antiproliferative activity” (J Med Chem, 2009).

The source made the active and inactive calls. The calls are words filed in the database; no cut-off is given here. Some results are limits rather than exact numbers.

In series [1] the test system is MIA PaCa-2. Nature of the series: Antiproliferative activity against human MIAPaCa2 cells after 2 days by MTT assay. It counts as functional. The method in brief:
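MiaPaCa-2 cells in DMEM with 10% FBS, seeded 15 000/well and left to attach overnight. Medium then replaced with compound at different concentrations, untreated medium as control. Incubated 48 h at 37 °C, 5% CO2. Viable cells read by MTT colorimetric assay.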
(In general: Formazan colour is commonly taken as a measure of viable cells.)

For series [2], the system named is MIA PaCa-2. The experiment in a line: Induction of apoptosis in human MIAPaCa2 cells assessed as increase in caspase 3/7 activation after 48 hrs. It counts as functional. The method in brief:
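MiaPaCa-2 cells seeded 15 000/well; 24 h later treated 48 h. Caspase-3/7 measured by cleavage of fluorogenic Z-DEVD-R110 substrate (Apo-ONE reagent). Reagent incubated 30 min at room temperature, then fluorescence read. Triplicate; mean ± SE, n = 3.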

In series [3] the test system is MIA PaCa-2. Nature of the series: Induction of apoptosis in human MIAPaCa2 cells assessed as increase in DNA/histone nucleosome release into cytoplasm after 48 hrs by ELISA. The series is classed as functional. The method in brief:
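MiaPaCa-2 cells seeded 15 000/well for 24 h, then treated 48 h, untreated as control. Lysate supernatant captured on streptavidin plate with biotin anti-histone and peroxidase anti-DNA antibodies, 2 h at room temperature. After washing, peroxidase substrate added for 20 min, read at 405/490 nm. Result given as fold absorbance over control. Triplicate.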
Background: In an ELISA, binding on a coated surface is turned into a signal by an enzyme label.

The test system of series [4] is MIA PaCa-2. Nature of the series: Antitumor activity against human MIAPaCa2 cells transfected mouse assessed as reduction of tumor volume at 150 mg/kg, ip administered every 3 days for 4 weeks measured after 2 weeks. It counts as functional. The settings on record: route intraperitoneal. More on the design: scale not given: the % may be the effect or the level left. The method in brief:
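Male nude mice, 6 weeks old, inoculated subcutaneously with about 1 × 10⁷ MiaPaCa-2 cells plus 0.1 mL Matrigel. At 100 mm³ tumours, mice randomised; untreated mice served as control; five per group. Tumour volume measured weekly as length × width × depth × 0.5236. Mean ± SE, Student's t test.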

The subject of series [5] is MIA PaCa-2. Nature of the series: Cell clycle arrest in human MIAPaCa2 cells assessed as increase in sub-G1/G0 fraction after 48 hrs by flow cytometry analysis. The series is classed as functional. The method in brief: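 MiaPaCa-2 cells seeded at 10⁶ per 10 cm dish and left overnight. Treated 48 h, untreated as negative control. Cells trypsinised, fixed overnight in cold 70% ethanol at 4 °C, treated with RNase (500 µg/mL) and stained with propidium iodide (50 µg/mL). Sub-G1/G0 ratio read by flow cytometry on 10⁶ cells. Run in triplicate.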
(In general: Flow cytometry measures light scatter and fluorescence of single cells or particles in a stream.)

Series [6] in a line: Cytotoxicity against human HuH6 cells. It counts as cell-based. The method in brief:
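Huh-6 replicon cells were seeded at 15 000/well, handled as for Huh-9-13 (2% FCS DMEM, 3-fold serial dilutions without G418), and incubated 3 days at 37 °C. CC₅₀ is the µM concentration inhibiting Huh cell proliferation by 50%, given as mean ± SE (n ≥ 3).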

Series [7] is described as follows: Cytotoxicity against human HuH5.2 cells. The series is classed as cell-based, Huh-5-2. The method in brief: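 Huh-5-2 replicon cells were seeded at 5000/well in DMEM with 2% FCS and 250 µg/mL G418 and kept 24 h at 37 °C (5% CO₂). They were then exposed to 3-fold serial dilutions in medium without G418 for 4 days at 37 °C. CC₅₀ is the µM concentration inhibiting Huh cell proliferation by 50%, given as mean ± SE (n ≥ 3).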

Series [8] relates to Hepatitis C virus. The experiment in a line: Antiviral activity against HCV in human HuH6 cells assessed as inhibition of replicon replication. It counts as functional, organism-based, Hepacivirus hominis. Particulars: HuH-6. The method in brief: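 Huh-6 replicon cells seeded 15 000/well and treated with serial compound dilutions as for Huh-9-13. Incubated 3 days at 37 °C, then lysed in cells-to-cDNA buffer. Replicon RNA quantified by real-time PCR. EC50 is 50% drop in HCV RNA versus untreated control; mean ± SE, n ≥ 3.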

Series [9] relates to Hepatitis C virus. Nature of the series: Antiviral activity against HCV in human Huh9.13 cells assessed as inhibition of replicon replication. The series is classed as functional, organism-based, Hepacivirus hominis. The method in brief: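 Huh-9-13 replicon cells seeded 5000/well in DMEM with 2% FCS and 1000 µg/mL G418. After 24 h at 37 °C, 3-fold serial dilutions given without G418 for 4 days. Cells washed and lysed, replicon RNA quantified by real-time PCR. EC50 is 50% drop in HCV RNA versus untreated control; mean ± SE, n ≥ 3.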

Series [10] has as its system Hepatitis C virus. The experiment in a line: Antiviral activity against HCV in human HuH5.2 cells assessed as inhibition of replicon replication. It counts as functional, organism-based, Hepacivirus hominis. The settings on record: Huh-5-2. The method in brief: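 Huh-5-2 replicon cells seeded 5000/well in DMEM with 2% FCS and 250 µg/mL G418. After 24 h at 37 °C, 3-fold serial dilutions given in DMEM without G418. Incubated 4 days at 37 °C. Replicon read as luciferase activity (Steady-Glo). EC50 is 50% inhibition of replication; mean ± SE, n ≥ 3.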

Series [11] can be described thus: Cytotoxicity against human Huh-9-13 cells. It counts as cell-based. The method in brief: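 Huh-9-13 replicon cells were seeded at 5000/well in DMEM with 2% FCS and 1000 µg/mL G418 and incubated 24 h at 37 °C. They then received 3-fold serial compound dilutions in G418-free medium for 4 days at 37 °C. CC₅₀ is the µM concentration inhibiting Huh cell proliferation by 50%, given as mean ± SE (n ≥ 3).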

Series [12] concerns MIA PaCa-2. The experiment in a line: Antiproliferative activity against human MIAPaCa2 cells by MTT assay. The series is classed as functional, cell-based. The method in brief: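 MiaPaCa-2 pancreatic cancer cells in DMEM with 10% FBS, seeded at 15 000/well and allowed to attach overnight. Medium was then replaced with fresh medium containing compound, or medium alone as control. Cells were incubated for 48 h at 37 °C with 5% CO₂, and viable cells were counted by MTT colorimetric assay.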

Consider `Nc1ccn([C@@H]2O[C@H](CO)[C@@H](O)C2(F)F)c(=O)n1` [GEMCITABINE], for which the “inhibition (INH)” value in series [1] is recorded as 29%. Also, the “fold change (FC)” value in series [2] was determined as 2.
In the case of `COC(=O)c1nc(C#Cc2ccc(C(F)(F)F)cc2)n([C@@H]2O[C@H](COC(C)=O)[C@@H](OC(C)=O)[C@H]2OC(C)=O)n1`, the “inhibition (INH)” value in [1] was 59%. The “fold change (FC)” value in series [2] is 6.8; in series [3], 3; in series [5], 3. Moreover, the Activity in series [4] stood at 60%.
Regarding `NC(=O)c1nc(C#Cc2ccccc2)n(COCCO)n1`, the CC50 in series [6], in series [7] and in [11] was above 170 µM throughout. The EC50 in series [8] is 112 µM; in series [9] it was above 164 µM; in [10], 62.9 µM.
Turning to `COC(=O)c1nc(C#CC2(O)CCCC2)n([C@@H]2O[C@H](COC(C)=O)[C@@H](OC(C)=O)[C@H]2OC(C)=O)n1`, the CC50 in series [6], in [7] and in series [11] was above 105 µM each time. In addition, the figures for the EC50 in series [8], in series [9] and in series [10] were 25.1 µM, 54.3 µM and 52.3 µM, respectively.
`NC(=O)c1nc(C#Cc2ccc(C(F)(F)F)cc2)n(COCCO)n1`: the CC50 in series [6] came out at 87.5 µM; in series [11], 79 µM. The outcome in series [12] was inactive. For the same compound, the concentration for a half-maximal effect (EC50) worked out at 50.8 µM in [8], 36.7 µM in [9] and 14.1 µM in series [10].
As for `NC(=O)c1nc(C#Cc2ccc(F)cc2)n(COCCO)n1`, the CC50 in series [6] is 132 µM; in series [7] it was above 160 µM; in [11], above 160 µM. The values for the EC50 in series [8], in series [9] and in series [10] were 95.3 µM, 125 µM and 72.3 µM, respectively.
On to `NC(=O)c1nc(C#Cc2ccc(C(F)(F)F)cc2)n([C@@H]2O[C@H](CO)[C@@H](O)[C@H]2O)n1`, for which the results for the CC50 in series [6], in [7] and in series [11] were above 120 µM, 82.5 µM and above 120 µM, respectively. The EC50 in series [8] turned out to be 43.7 µM; in [9], 19.4 µM; in [10], 17.7 µM.
Take `NC(=O)c1ncn([C@@H]2O[C@H](CO)[C@@H](O)[C@H]2O)n1` [RIBAVIRIN]: the CC50 in series [6] is above 100 µM; in series [11] it was 229 µM. For the same compound, the concentration giving a half-maximal response (EC50) amounted to 33 µM in [8], 84 µM in series [9] and 28.7 µM in [10].

The CC50 is the concentration that lowers cell viability or growth by half. In general, EC50 refers to the midpoint of the concentration-response curve.
